# Reference: ChEMBL document CHEMBL1126705, “16 beta-([18F]fluoro)estrogens: systematic investigation of a new series of fluorine-18-labeled estrogens as potential imaging agents for estrogen-receptor-positive breast tumors” (J Med Chem, 1993)
# Legend:
# [1] = Partition coefficient (logP); assay type: physicochemical; conditions: octanol/water
# Method in brief: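 Octanol/water log P estimated from log k'w measured by reversed-phase HPLC (Minick method) on a C8 silica column.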
# [2] = molecular target: T1, Sex hormone-binding globulin (Homo sapiens) (UniProt P04278); assay: Relative binding affinity against sex steroid binding protein (SBP)
# T1 sequence (whole entry): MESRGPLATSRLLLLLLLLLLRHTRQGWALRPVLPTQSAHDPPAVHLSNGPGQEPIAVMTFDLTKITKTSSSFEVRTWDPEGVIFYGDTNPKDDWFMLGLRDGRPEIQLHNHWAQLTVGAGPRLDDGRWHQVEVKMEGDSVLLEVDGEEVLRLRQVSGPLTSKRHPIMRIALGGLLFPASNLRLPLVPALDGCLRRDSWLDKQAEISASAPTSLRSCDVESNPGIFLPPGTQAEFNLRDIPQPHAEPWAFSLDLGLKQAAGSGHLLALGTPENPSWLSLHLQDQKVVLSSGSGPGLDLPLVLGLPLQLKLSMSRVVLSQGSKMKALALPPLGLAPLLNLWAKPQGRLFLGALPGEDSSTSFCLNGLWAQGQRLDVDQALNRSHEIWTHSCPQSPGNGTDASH
# [3] = molecular target: T2, Alpha-fetoprotein (Rattus norvegicus) (UniProt P02773); assay: Relative binding affinity for Alphafetoprotein
# T2 sequence (whole entry): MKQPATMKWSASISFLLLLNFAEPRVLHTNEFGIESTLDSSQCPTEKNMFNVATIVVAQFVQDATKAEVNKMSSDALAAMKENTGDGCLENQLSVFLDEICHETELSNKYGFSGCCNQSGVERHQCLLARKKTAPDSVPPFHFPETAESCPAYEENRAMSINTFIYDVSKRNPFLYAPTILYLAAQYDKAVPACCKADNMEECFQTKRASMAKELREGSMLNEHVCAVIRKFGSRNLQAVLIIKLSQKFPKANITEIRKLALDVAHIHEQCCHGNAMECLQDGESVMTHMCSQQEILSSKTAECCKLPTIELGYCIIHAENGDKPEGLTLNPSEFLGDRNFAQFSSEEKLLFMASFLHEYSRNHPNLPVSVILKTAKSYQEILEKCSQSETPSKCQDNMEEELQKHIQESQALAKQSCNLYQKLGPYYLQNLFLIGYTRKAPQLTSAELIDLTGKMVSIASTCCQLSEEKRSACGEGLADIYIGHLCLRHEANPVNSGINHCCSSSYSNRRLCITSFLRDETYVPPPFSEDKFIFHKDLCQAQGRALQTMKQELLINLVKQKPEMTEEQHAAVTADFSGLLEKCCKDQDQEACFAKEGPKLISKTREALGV
# [4] = molecular target: T3, Estrogen receptor (Rattus norvegicus) (UniProt P06211+Q62986)
# [5] = molecular target: T3, Estrogen receptor (Rattus norvegicus); remark: listed apart in the source
Compound,logP [1],relative binding affinity (RBA) [2],relative binding affinity (RBA) [3],NSB [4],BSI [5]
C#C[C@]1(O)CC[C@H]2[C@@H]3CCc4cc(O)ccc4[C@H]3[C@@H](OC)C[C@@]21C [MOXESTROL],3.01,0.071,0.023,0.76,243
CO[C@H]1C[C@]2(C)[C@@H](O)CC[C@H]2[C@@H]2CCc3cc(O)ccc3[C@H]21,2.72,1.72,0.26,0.57,151
C#C[C@]1(O)CC[C@H]2[C@@H]3CCc4cc(O)ccc4[C@H]3CC[C@@]21C [ETHINYL ESTRADIOL],3.42,1.81,3.51,,
C[C@]12CC[C@@H]3c4ccc(O)cc4CC[C@H]3[C@@H]1CC[C@@H]2O [ESTRADIOL],3.26,100,100,,
